Results as given in publication PMC4833523 (Bioorganic & medicinal chemistry letters, 2016).

Legend:
human mGlu1 = human mGlu1 (Homo sapiens, UniProt Q13255); assay: Calcium mobilization mGlu1 PAM assay; type: cell-based
Method in brief: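 Calcium mobilization read-out on human mGlu1. Test compounds were first triaged in a 10 μM single-point screen with an EC20 concentration of glutamate. Those selected then got full concentration-response curves. Values are the average of three independent experiments, each run in triplicate.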

[1] = Human microsomal intrinsic clearance / predicted hepatic clearance; type: in vitro ADME; details: compared to 4
[2] = Rat brain homogenate binding; type: in vitro ADME; details: compared to 4
Rat IV PBL = type: in vivo; details: compared to 4
[3] = Rat microsomal intrinsic clearance / predicted hepatic clearance; type: in vitro ADME; details: predicted hepatic clearance from rat microsomal intrinsic clearance

Chain of human mGlu1 (Q13255 19-1194): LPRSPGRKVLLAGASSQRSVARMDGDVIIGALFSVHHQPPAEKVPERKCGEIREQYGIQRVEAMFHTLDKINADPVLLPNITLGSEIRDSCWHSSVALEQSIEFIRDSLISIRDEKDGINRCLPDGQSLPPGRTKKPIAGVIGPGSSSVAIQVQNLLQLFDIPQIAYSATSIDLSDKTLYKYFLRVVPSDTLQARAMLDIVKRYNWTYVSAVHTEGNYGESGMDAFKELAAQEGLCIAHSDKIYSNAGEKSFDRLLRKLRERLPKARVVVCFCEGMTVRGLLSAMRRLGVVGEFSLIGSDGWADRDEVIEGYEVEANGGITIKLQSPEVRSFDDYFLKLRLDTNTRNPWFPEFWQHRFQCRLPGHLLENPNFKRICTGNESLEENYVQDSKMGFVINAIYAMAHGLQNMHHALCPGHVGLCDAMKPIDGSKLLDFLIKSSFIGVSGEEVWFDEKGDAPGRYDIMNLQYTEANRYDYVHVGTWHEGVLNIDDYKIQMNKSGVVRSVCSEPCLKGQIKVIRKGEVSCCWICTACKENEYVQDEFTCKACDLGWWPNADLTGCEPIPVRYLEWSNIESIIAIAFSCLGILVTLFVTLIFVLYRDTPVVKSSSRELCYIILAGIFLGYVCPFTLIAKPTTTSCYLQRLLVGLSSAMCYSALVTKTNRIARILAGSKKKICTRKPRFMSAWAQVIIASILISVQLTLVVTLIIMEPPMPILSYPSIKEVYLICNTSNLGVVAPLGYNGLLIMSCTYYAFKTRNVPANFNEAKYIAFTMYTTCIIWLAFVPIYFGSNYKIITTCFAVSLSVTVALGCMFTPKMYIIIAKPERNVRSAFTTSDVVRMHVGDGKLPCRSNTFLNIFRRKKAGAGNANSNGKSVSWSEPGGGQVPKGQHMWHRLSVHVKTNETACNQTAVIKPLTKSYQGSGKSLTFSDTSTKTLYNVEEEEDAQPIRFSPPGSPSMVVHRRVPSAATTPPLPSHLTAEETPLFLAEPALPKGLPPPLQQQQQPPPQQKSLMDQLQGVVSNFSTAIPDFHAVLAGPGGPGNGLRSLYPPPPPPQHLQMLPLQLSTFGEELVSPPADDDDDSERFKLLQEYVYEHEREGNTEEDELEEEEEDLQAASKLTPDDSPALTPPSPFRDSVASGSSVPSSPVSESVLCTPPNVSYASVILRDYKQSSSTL

mGlu1 PAM activity in words (human mGlu1)	fold improvement in Kp (CNS exposure) over 4 (Rat IV PBL)	Rat CLhep [3]	Structure (SMILES)	other results
moderate activity			O=C(Nc1ccccn1)C1c2ccccc2Oc2ccccc21 [9h]	
	~ 4 fold	62.2 mL/min/kg	N#Cc1csc(NC(=O)C2c3ccccc3Oc3ccccc32)n1 [9a]	reduction of human microsomal intrinsic clearance [1]: ~ 50%; enhancement of free drug in brain [2]: > 10 fold
	~ 3 fold	64 mL/min/kg	CC(C)c1csc(NC(=O)C2c3ccccc3Oc3ccccc32)n1 [9b]	
			O=C(Nc1nc2ccccc2s1)C1c2ccccc2Oc2ccccc21 [9f]	fold increase in potency on replacing thiazole 9e (human mGlu1; 9f versus 9e): ~3 fold
weak PAM activity			Cc1nc(NC(=O)C2c3ccccc3Oc3ccccc32)sc1C [9g]	
